In ChEMBL document CHEMBL1154899, “Synthesis and biological evaluation of caffeic acid 3,4-dihydroxyphenethyl ester” (J Nat Prod, 2010):
In brackets after ≈: the same amount, converted by molar mass.

Experiments:
Assay type in all cases: functional
SK-MEL-28 = test: Antiproliferative activity against human SK-MEL-28 cells assessed as cell growth at 500 uM by SRB assay; details: read-out: Activity
U-251 [1] = test: Antiproliferative activity against human U251 cells assessed as cell growth at 500 uM by SRB assay; details: read-out: Activity
[2] = system: Radical scavenging activity; test: Antioxidant activity assessed as DPPH radical scavenging activity after 20 mins
Outline: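 Test solution at several concentrations (100 µL) mixed with 900 µL of 0.04 mg/mL DPPH in methanol, held 20 min at room temperature, absorbance read at 517 nm. Inhibition % = [(Ac − As)/Ac] × 100, with a blank holding 100 µL methanol in place of sample. Inhibition plotted against concentration; EC50 (mean ± SD) from linear regression of three determinations.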

OVCAR-3 = test: Antiproliferative activity against human OVCAR-3 cells assessed as cell growth at 500 uM by SRB assay; details: read-out: Activity
[3] = Antiproliferative activity against human Hs 578T cells assessed as cell growth at 500 uM by SRB assay; details: read-out: Activity
UACC-257 = test: Antiproliferative activity against human UACC257 cells assessed as cell growth at 500 uM by SRB assay; details: read-out: Activity
MOLT-4 = test: Antiproliferative activity against human MOLT4 cells by SRB assay
HCT-15 = test: Antiproliferative activity against human HCT15 cells assessed as cell growth at 5 uM by SRB assay; details: read-out: Activity
TK-10 = test: Antiproliferative activity against human TK10 cells assessed as cell growth at 50 uM by SRB assay; details: read-out: Activity
MDA-MB-231 [4] = test: Antiproliferative activity against human MDA-MB-231 cells assessed as cell growth at 500 uM by SRB assay; details: read-out: Activity
T47D = test: Antiproliferative activity against human T47D cells assessed as cell growth at 500 uM by SRB assay; details: read-out: Activity
OVCAR-8 [5] = test: Antiproliferative activity against human OVCAR8 cells assessed as cell growth at 50 uM by SRB assay; details: read-out: Activity
HCT-116 = test: Antiproliferative activity against human HCT116 cells assessed as cell growth at 50 uM by SRB assay; details: read-out: Activity
NCI-H460 = test: Antiproliferative activity against human NCI-H460 cells assessed as cell growth at 5 uM by SRB assay; details: read-out: Activity
[6] = Antiproliferative activity against human Hs 578T cells by SRB assay
SF-539 = test: Antiproliferative activity against human SF539 cells assessed as cell growth at 500 uM by SRB assay; details: read-out: Activity
786-0 [7] = test: Antiproliferative activity against human 786-0 cells assessed as cell growth at 5 uM by SRB assay; details: read-out: Activity
MDA-MB-435 [8] = test: Antiproliferative activity against human MDA-MB-435 cells by SRB assay
[9] = Antiproliferative activity against human Hs 578T cells assessed as cell growth at 5 uM by SRB assay; details: read-out: Activity
SF-295 = test: Antiproliferative activity against human SF295 cells assessed as cell growth at 500 uM by SRB assay; details: read-out: Activity
BT-549 = test: Antiproliferative activity against human BT549 cells assessed as cell growth at 500 uM by SRB assay; details: read-out: Activity
LOX IMVI = test: Antiproliferative activity against human LOXIMVI cells by SRB assay
OVCAR-8 [10] = test: Antiproliferative activity against human OVCAR8 cells assessed as cell growth at 500 uM by SRB assay; details: read-out: Activity
NCI-H322M = test: Antiproliferative activity against human NCI-H322M cells assessed as cell growth at 5 uM by SRB assay; details: read-out: Activity
U-251 [11] = test: Antiproliferative activity against human U251 cells assessed as cell growth at 50 uM by SRB assay; details: read-out: Activity
MCF7 = test: Antiproliferative activity against human MCF7 cells assessed as cell growth at 5 mM by SRB assay; details: read-out: Activity
SK-MEL-2 [12] = test: Antiproliferative activity against human SK-MEL-2 cells by SRB assay
SW-620 [13] = test: Antiproliferative activity against human SW620 cells by SRB assay
Malme-3M = test: Antiproliferative activity against human MALME-3M cells assessed as cell growth at 0.5 uM by SRB assay; details: read-out: Activity
A498 = test: Antiproliferative activity against human A498 cells assessed as cell growth at […] by SRB assay; details: read-out: Activity
HL-60(TB) = test: Antiproliferative activity against human HL-60(TB) cells assessed as cell growth at 0.5 uM by SRB assay; details: read-out: Activity
MDA-MB-435 [14] = test: Antiproliferative activity against human MDA-MB-435 cells assessed as cell growth at 500 uM by SRB assay; details: read-out: Activity
786-0 [15] = test: Antiproliferative activity against human 786-0 cells assessed as cell growth at 50 uM by SRB assay; details: read-out: Activity
SNB-19 = test: Antiproliferative activity against human SNB19 cells assessed as cell growth at 5 uM by SRB assay; details: read-out: Activity
SW-620 [16] = test: Antiproliferative activity against human SW620 cells assessed as cell growth at 5 mM by SRB assay; details: read-out: Activity
KM12 = test: Antiproliferative activity against human KM12 cells assessed as cell growth at 50 uM by SRB assay; details: read-out: Activity
SK-MEL-2 [17] = test: Antiproliferative activity against human SK-MEL-2 cells assessed as cell growth at 50 uM by SRB assay; details: read-out: Activity
HOP-92 = test: Antiproliferative activity against human HOP92 cells by SRB assay
MDA-MB-231 [18] = test: Antiproliferative activity against human MDA-MB-231 cells by SRB assay
[19] = read-out: LC50 (the source's name)
[20] = read-out: pLC50 (the source's name) (converted)

## O=C(/C=C/c1ccc(O)c(O)c1)OCCc1ccc(O)c(O)c1
SK-MEL-28
  growth at 500 µM: 55%
U-251 [1]
  growth at 500 µM: 65%
[2]
  EC50: 4.7 µg/mL (≈ 14.9 µM)
OVCAR-3
  growth at 500 µM: 50%
[3]
  growth at 500 µM: 67%
UACC-257
  growth at 500 µM: 83%
MOLT-4; read-out: GI50
  GI50: 3.06 µM
MOLT-4; [19]
  CC50: > 50 µM
MOLT-4; read-out: TGI
  TGI: > 50 µM
MOLT-4; read-out: pGI50 (converted)
  GI50: 3.09 µM
MOLT-4; [20]
  CC50: > 50.1 µM
MOLT-4; read-out: pTGI
  TGI: > 50.1 µM
HCT-15
  growth at 5 µM: 88%
TK-10
  growth at 50 µM: 94%
MDA-MB-231 [4]
  growth at 500 µM: 85%
T47D
  growth at 500 µM: 71%
OVCAR-8 [5]
  growth at 50 µM: 78%
HCT-116
  growth at 50 µM: 92%
NCI-H460
  growth at 5 µM: 92%
[6]; read-out: GI50
  GI50: 9.75 µM
[6]; [19]
  CC50: > 50 µM
[6]; read-out: TGI
  TGI: > 50 µM
[6]; read-out: pGI50 (converted)
  GI50: 9.77 µM
[6]; [20]
  CC50: > 50.1 µM
[6]; read-out: pTGI
  TGI: > 50.1 µM
SF-539
  growth at 500 µM: 55%
786-0 [7]
  growth at 5 µM: 98%
MDA-MB-435 [8]; read-out: GI50
  GI50: 4.01 µM
MDA-MB-435 [8]; [19]
  CC50: > 50 µM
MDA-MB-435 [8]; read-out: TGI
  TGI: > 50 µM
MDA-MB-435 [8]; read-out: pGI50 (converted)
  GI50: 3.98 µM
MDA-MB-435 [8]; [20]
  CC50: > 50.1 µM
MDA-MB-435 [8]; read-out: pTGI
  TGI: > 50.1 µM
[9]
  growth at 5 µM: 80%
SF-295
  growth at 500 µM: 92%
BT-549
  growth at 500 µM: 60%
LOX IMVI; read-out: GI50
  GI50: 6.38 µM
LOX IMVI; [19]
  CC50: > 50 µM
LOX IMVI; read-out: TGI
  TGI: 35.1 µM
LOX IMVI; read-out: pGI50 (converted)
  GI50: 6.31 µM
LOX IMVI; [20]
  CC50: > 50.1 µM
LOX IMVI; read-out: pTGI (converted)
  TGI: 35.5 µM
OVCAR-8 [10]
  growth at 500 µM: 64%
NCI-H322M
  growth at 5 µM: 92%
U-251 [11]
  growth at 50 µM: 98%
MCF7
  growth at 5000 µM: 5%
SK-MEL-2 [12]; read-out: GI50
  GI50: 3.02 µM
SK-MEL-2 [12]; [19]
  CC50: > 50 µM
SK-MEL-2 [12]; read-out: TGI
  TGI: 23.7 µM
SK-MEL-2 [12]; read-out: pGI50 (converted)
  GI50: 3.02 µM
SK-MEL-2 [12]; [20]
  CC50: > 50.1 µM
SK-MEL-2 [12]; read-out: pTGI (converted)
  TGI: 23.4 µM
SW-620 [13]; read-out: GI50
  GI50: 10.2 µM
SW-620 [13]; [19]
  CC50: > 50 µM
SW-620 [13]; read-out: TGI
  TGI: > 50 µM
SW-620 [13]; read-out: pGI50 (converted)
  GI50: 10.2 µM
SW-620 [13]; [20]
  CC50: > 50.1 µM
SW-620 [13]; read-out: pTGI
  TGI: > 50.1 µM
Malme-3M
  growth at 0.5 µM: 91%
A498
  growth: -11%
HL-60(TB)
  growth at 0.5 µM: 94%
MDA-MB-435 [14]
  growth at 500 µM: 48%
786-0 [15]
  growth at 50 µM: 94%
SNB-19
  growth at 5 µM: 95%
SW-620 [16]
  growth at 5000 µM: 19%
KM12
  growth at 50 µM: 81%
SK-MEL-2 [17]
  growth at 50 µM: 91%
HOP-92; read-out: GI50
  GI50: 0.79 µM
HOP-92; [19]
  CC50: > 50 µM
HOP-92; read-out: TGI
  TGI: 16.8 µM
HOP-92; read-out: pGI50 (converted)
  GI50: 0.794 µM
HOP-92; [20]
  CC50: > 50.1 µM
HOP-92; read-out: pTGI (converted)
  TGI: 17 µM
MDA-MB-231 [18]; read-out: GI50
  GI50: 11.1 µM
MDA-MB-231 [18]; [19]
  CC50: > 50 µM
MDA-MB-231 [18]; read-out: TGI
  TGI: > 50 µM
MDA-MB-231 [18]; read-out: pGI50 (converted)
  GI50: 10.5 µM
MDA-MB-231 [18]; [20]
  CC50: > 50.1 µM
MDA-MB-231 [18]; read-out: pTGI
  TGI: > 50.1 µM
